We go through four compounds from ChEMBL document CHEMBL4118245, “Stereoselective synthesis of new rac-quercitols containing hydroxymethyl groups as glucosidase inhibitors” (Bioorg Med Chem Lett, 2018).

In assay [1] the test system is Prunus dulcis. Briefly: Inhibition of almond beta-glucosidase at 45 uM using p-nitrophenyl D-glucopyranoside as substrate after 3 mins by UV/Vis spectrophotometric method relative to control. An outline of the steps: (§1)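 Compounds were tested at 10, 20, 25, 45, 80, 120 and 180 µM, with percent enzyme inhibition reported at each level. Acarbose served as the positive control. The study ran four experiments per compound, each in triplicate, and reports mean ± S.D. IC50 is the concentration giving 50% inhibition of enzyme activity under the assay conditions, taken from this concentration series.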

Assay [2] relates to Saccharomyces cerevisiae. The assay can be described thus: Inhibition of Saccharomyces cerevisiae alpha-glucosidase at 45 uM using 4-nitrophenyl D-glucopyranoside as substrate after 3 mins by UV/Vis spectrophotometric method relative to control. An outline of the steps: as §1
Assay [3] has as its system Prunus dulcis. The assay can be described thus: Inhibition of almond beta-glucosidase at 10 uM using p-nitrophenyl D-glucopyranoside as substrate after 3 mins by UV/Vis spectrophotometric method relative to control. In a few lines: as §1
Assay [4] has as its system Prunus dulcis. The assay can be described thus: Inhibition of almond beta-glucosidase at 120 uM using p-nitrophenyl D-glucopyranoside as substrate after 3 mins by UV/Vis spectrophotometric method relative to control. An outline of the steps:
as §1

Assay [5] deals with Saccharomyces cerevisiae. The assay can be described thus: Inhibition of Saccharomyces cerevisiae alpha-glucosidase at 10 uM using 4-nitrophenyl D-glucopyranoside as substrate after 3 mins by UV/Vis spectrophotometric method relative to control. In a few lines: as §1
Assay [6] relates to Prunus dulcis. Briefly: Inhibition of almond beta-glucosidase at 20 uM using p-nitrophenyl D-glucopyranoside as substrate after 3 mins by UV/Vis spectrophotometric method relative to control. In a few lines: as §1
Assay [7] deals with Saccharomyces cerevisiae. Briefly: Inhibition of Saccharomyces cerevisiae alpha-glucosidase at 80 uM using 4-nitrophenyl D-glucopyranoside as substrate after 3 mins by UV/Vis spectrophotometric method relative to control. In a few lines:
as §1

Assay [8] has as its system Saccharomyces cerevisiae. The assay can be described thus: Inhibition of Saccharomyces cerevisiae alpha-glucosidase at 120 uM using 4-nitrophenyl D-glucopyranoside as substrate after 3 mins by UV/Vis spectrophotometric method relative to control. In a few lines: as §1
Assay [9] has as its system Saccharomyces cerevisiae. Briefly: Inhibition of Saccharomyces cerevisiae alpha-glucosidase at 180 uM using 4-nitrophenyl D-glucopyranoside as substrate after 3 mins by UV/Vis spectrophotometric method relative to control. In a few lines: as §1
The test system of assay [10] is Prunus dulcis. The assay can be described thus: Inhibition of almond beta-glucosidase at 80 uM using p-nitrophenyl D-glucopyranoside as substrate after 3 mins by UV/Vis spectrophotometric method relative to control. An outline of the steps: as §1
The test system of assay [11] is Prunus dulcis. The assay can be described thus: Inhibition of almond beta-glucosidase at 25 uM using p-nitrophenyl D-glucopyranoside as substrate after 3 mins by UV/Vis spectrophotometric method relative to control. An outline of the steps: as §1
Assay [12] concerns Saccharomyces cerevisiae. The assay can be described thus: Inhibition of Saccharomyces cerevisiae alpha-glucosidase at 20 uM using 4-nitrophenyl D-glucopyranoside as substrate after 3 mins by UV/Vis spectrophotometric method relative to control. An outline of the steps: as §1
For assay [13], the system named is Prunus dulcis. Briefly: Inhibition of almond beta-glucosidase at 180 uM using p-nitrophenyl D-glucopyranoside as substrate after 3 mins by UV/Vis spectrophotometric method relative to control. In a few lines: as §1
Assay [14] concerns Saccharomyces cerevisiae. The assay can be described thus: Inhibition of Saccharomyces cerevisiae alpha-glucosidase at 25 uM using 4-nitrophenyl D-glucopyranoside as substrate after 3 mins by UV/Vis spectrophotometric method relative to control. An outline of the steps:
as §1

A short description of assay [15]: Inhibition of Saccharomyces cerevisiae alpha-glucosidase using 4-nitrophenyl D-glucopyranoside as substrate after 3 mins by UV/Vis spectrophotometric method. An outline of the steps:
as §1

The nature of assay [16]: Inhibition of almond beta-glucosidase using p-nitrophenyl D-glucopyranoside as substrate after 3 mins by UV/Vis spectrophotometric method. On the set-up: species or system Prunus dulcis. An outline of the steps:
as §1

On to `OC[C@H]1C[C@H](O)[C@@H](O)[C@@H](O)[C@H]1CO`, for which the inhibition (as a rule, how much of the control response was suppressed) in the assay on Prunus dulcis [1] is 13.7%; with Saccharomyces cerevisiae [2], 21%; in the assay with Prunus dulcis [3] it was 2.2%; in the assay on Prunus dulcis [4], 20.2%; in the assay on Saccharomyces cerevisiae [5] it was 10%; in the assay on Prunus dulcis [6], 4.98%. Also, the inhibition in the assay on Saccharomyces cerevisiae [7] is 31%; with Saccharomyces cerevisiae [8] it was 40%; in the assay with Saccharomyces cerevisiae [9], 42%; in the assay on Prunus dulcis [10] it was 19.1%; with Prunus dulcis [11], 12.7%; in the assay on Saccharomyces cerevisiae [12] it was 13%. Moreover, the inhibition in the assay on Prunus dulcis [13] came to 30.8%; in the assay with Saccharomyces cerevisiae [14] it was 19%.
In the case of `C[C@H]1O[C@H](O[C@H]2[C@H](O)[C@@H](O)[C@@H](O[C@H]3[C@H](O)[C@@H](O)C(O)O[C@@H]3CO)O[C@@H]2CO)[C@H](O)[C@@H](O)[C@@H]1N[C@H]1C=C(CO)[C@@H](O)[C@H](O)[C@H]1O` (some centres undefined) [ACARBOSE], the inhibition in the assay on Prunus dulcis [1] is 39%; in the assay with Saccharomyces cerevisiae [2], 46%; in the assay on Prunus dulcis [3] it was 17%; in the assay on Prunus dulcis [4], 60%; in the assay with Saccharomyces cerevisiae [5], 22%; in the assay with Prunus dulcis [6], 25%. Besides, the inhibition turned out to be 60% in the assay on Saccharomyces cerevisiae [7]; 63% in the assay on Saccharomyces cerevisiae [8]; 74% with Saccharomyces cerevisiae [9]; 52% with Prunus dulcis [10]; 29% in the assay with Prunus dulcis [11]; 30% in the assay on Saccharomyces cerevisiae [12]. Further, the results for the inhibition in the assay with Prunus dulcis [13] and with Saccharomyces cerevisiae [14] were 66% and 33%, respectively. Besides, the half-inhibitory concentration (IC50) (usually the midpoint of a concentration-inhibition curve) in assay [15] was 52.5 µM; in [16] it was 57.8 µM.
As for `OC[C@H]1C[C@H](O)[C@H](O)[C@H](O)[C@H]1CO`, the inhibition with Prunus dulcis [1] was 34.3%; with Saccharomyces cerevisiae [2], 19%; with Prunus dulcis [3], 18%; in the assay on Prunus dulcis [4], 42.7%; with Saccharomyces cerevisiae [5], 2%; in the assay with Prunus dulcis [6], 20.4%. Besides, the inhibition with Saccharomyces cerevisiae [7] stood at 20%; with Saccharomyces cerevisiae [8], 22%; with Saccharomyces cerevisiae [9], 25%; in the assay with Prunus dulcis [10], 37.5%; in the assay on Prunus dulcis [11] it was 29%; with Saccharomyces cerevisiae [12] it was 6%. Moreover, the values for the inhibition in the assay on Prunus dulcis [13] and with Saccharomyces cerevisiae [14] were 51.8% and 14%, respectively. Moreover, the IC50 in assay [16] came to 198 µM.
As for `OC[C@H]1C[C@@H](O)[C@H](O)[C@H](O)[C@H]1CO`, the inhibition in the assay on Prunus dulcis [1] came to 30.4%; in the assay with Saccharomyces cerevisiae [2] it was 19.9%; in the assay with Prunus dulcis [3], 3.4%; with Prunus dulcis [4], 32.1%; in the assay on Saccharomyces cerevisiae [5], 15.8%; with Prunus dulcis [6] it was 27.8%. The inhibition in the assay with Saccharomyces cerevisiae [7] amounted to 21.4%; in the assay with Saccharomyces cerevisiae [8], 37.6%; in the assay with Saccharomyces cerevisiae [9], 42.2%; in the assay on Prunus dulcis [10] it was 31.8%; in the assay with Prunus dulcis [11], 28.4%; in the assay with Saccharomyces cerevisiae [12], 18.8%. In addition, the results for the inhibition in the assay with Prunus dulcis [13] and in the assay with Saccharomyces cerevisiae [14] were 33.3% and 19.4%, respectively.
